The subject of one data set is NIH-3T3 cells. In words: MTT cytotoxicity assay in non-cancerous NIH-3T3 cells. The note with it: for IC50: Mus musculus; for cytotoxic effect on non-cancerous NIH-3T3 cells (in words): NIH-3T3 mouse embryonic fibroblast, treatment up to 48 h. It counts as cell-based, mouse. Summed up: (§1)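 Cells (A549 or NIH-3T3) were seeded at 5 × 10^3 per well and grown 24 h at 37 °C, 5% CO2, then given increasing concentrations for 24 h and 48 h. DMSO/medium served as negative control and cisplatin as standard. MTT (5 mg mL−1 stock) was added for 4 h at 37 °C, formazan was dissolved in DMSO, and A595 was read. Triplicate means were used; IC50 came from dose–response inhibition curves.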

Data set [1] concerns A549 cells. As to the kind of experiment: Intracellular ROS generation. The class given is cell-based, human. The conditions noted are these: IC50 concentrations, DCFH-DA, 0-24 h. The method in brief:
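Cells were seeded at 3.0 × 10^4 cells per mL in 24-well plates for 24 h, then dosed at 24 h IC50 concentrations with added 100 μM H2O2 solution. After 10 μM DCFH-DA solution was added, plates were held 10 min in the dark. DCF fluorescence (ex 488/em 510 nm) was read at 0, 2, 4, 6, 8, 12 and 24 h and expressed as fold change versus untreated control. Triplicates, mean ± SD.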

Data set [2] concerns A549 cells. As to the kind of experiment: AO/EB and Hoechst 33258 staining assay. The class given is cell-based, human. The note with it: A549 cells treated at respective IC50 concentration, 24 h and 48 h. The method in brief: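 A549 cells were seeded at 5 × 10^4 per well and grown 24 h at 37 °C, 5% CO2, then exposed at the respective IC50 concentration for 24 h and 48 h, alongside untreated and cisplatin controls. Staining used either AO/EB solution (100 μg per mL each) or Hoechst 33258 solution (100 μg per mL). Cells were examined and counted by fluorescence microscopy within 20 min.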

Data set [3] has as its system A549 cells. As to the kind of experiment: MTT cytotoxicity assay against the A549 lung cancer cell line. The class given is cell-based, human. The conditions noted are these: for cytotoxic activity compared with cisplatin: MTT. Summed up: as §1
In general terms: Tetrazolium assays rely on reduction of a dye to a coloured formazan, in cell work by metabolically active cells.

The mark [4] stands for this setting: NIH3T3, 24 h, read-out: IC50 at 24 h.
The mark [5] stands for this setting: NIH3T3, 48 h, read-out: IC50 at 48 h.

“Also recorded” adds a separate entry of the source. Read-outs that look alike come from different tables or passages of the source. Bounds are passed on as bounds.

Regarding `Cc1cc(C)c(C2CN(C)C3(C(=O)Nc4ccccc43)C2C(=O)c2ccccc2)c(C)c1` (stereo not drawn) [4a, 3′-Benzoyl-4′-mesityl-1′-methylspiro[indoline-3,2′-pyrrolidin]-2-one], the results for the IC50 with NIH-3T3 cells (setting [4]) and with NIH-3T3 cells (setting [5]) were more than 100 µM and 25.4 ± 3.74 µM, respectively. For the same compound, the “DCF fluorescent intensity compared with the untreated control group” value in the data set with A549 cells [1] is given as “Not much difference”. The “apoptosis induction (AO/EB and Hoechst staining)” value (“apoptosis induction” below) with A549 cells [2] was “apoptosis-inducing capabilities”.

With `Cc1cc(C)c(C2CN(C)C3(C(=O)Nc4ccccc43)C2C(=O)c2ccc(F)cc2)c(C)c1` (stereo not drawn) [4b, 3′-(4-Fluorobenzoyl)-4′-mesityl-1′-methylspiro[indoline-3,2′-pyrrolidin]-2-one], the IC50 – broadly, the concentration that inhibits the measured activity by half – with NIH-3T3 cells (setting [4]) was more than 100 µM; in the data set on NIH-3T3 cells (setting [5]), 32.8 ± 5.95 µM. In addition, the “DCF fluorescent intensity compared with the untreated control group” value in the data set with A549 cells [1] is reported as “Not much difference”.

As to `Cc1cc(C)c(C2CN(C)C3(C(=O)Nc4ccccc43)C2C(=O)c2ccc(Cl)cc2)c(C)c1` (stereo not drawn) [4c, 3′-(4-Chlorobenzoyl)-4′-mesityl-1′-methylspiro[indoline-3,2′-pyrrolidin]-2-one], the IC50 with NIH-3T3 cells (setting [4]) and in the data set on NIH-3T3 cells (setting [5]) was more than 100 µM in each case. Besides, in the data set on A549 cells [3], the “cytotoxic activity compared with cisplatin” value is reported as “better activity than cisplatin”.

Regarding `Cc1cc(C)c(C2CN(C)C3(C(=O)Nc4ccccc43)C2C(=O)c2ccc(Br)cc2)c(C)c1` (stereo not drawn) [4d, 3′-(4-Bromobenzoyl)-4′-mesityl-1′-methylspiro[indoline-3,2′-pyrrolidin]-2-one], the IC50 in the data set with NIH-3T3 cells (setting [4]) and in the data set on NIH-3T3 cells (setting [5]) was more than 100 µM in each case. In addition, the “cytotoxic activity compared with cisplatin” value in the data set on A549 cells [3] is reported as “better activity than cisplatin”.

Turning to `Cc1ccc(C(=O)C2C(c3c(C)cc(C)cc3C)CN(C)C23C(=O)Nc2ccccc23)cc1` (stereo not drawn) [4e, 4′-Mesityl-1′-methyl-3′-(4-methylbenzoyl)spiro[indoline-3,2′-pyrrolidin]-2-one], the IC50 in the data set with NIH-3T3 cells (setting [4]) and in the data set with NIH-3T3 cells (setting [5]) was more than 100 µM throughout. Moreover, the “DCF fluorescent intensity compared with the untreated control group” value with A549 cells [1] is on record as “Not much difference”. Also, the “cytotoxic activity compared with cisplatin” value in the data set with A549 cells [3] was “better activity than cisplatin”.

Turning to `Cc1cc(C)c(C2CN(C)C3(C(=O)Nc4ccccc43)C2C(=O)c2cccc(Cl)c2)c(C)c1` (stereo not drawn) [4f, 3′-(3-Chlorobenzoyl)-4′-mesityl-1′-methylspiro[indoline-3,2′-pyrrolidin]-2-one], the concentration for half-maximal inhibition (IC50) in the data set on NIH-3T3 cells (setting [4]) and in the data set on NIH-3T3 cells (setting [5]) was more than 100 µM throughout. Besides, in the data set with A549 cells [3] (at 24 and 48 h), the “reduction in cell viability” value was “No substantial reduction in cell viability”.

`Cc1cccc(C(=O)C2C(c3c(C)cc(C)cc3C)CN(C)C23C(=O)Nc2ccccc23)c1` (stereo not drawn) [4g, 4′-Mesityl-1′-methyl-3′-(3-methylbenzoyl)spiro[indoline-3,2′-pyrrolidin]-2-one]: the IC50 in the data set with NIH-3T3 cells (setting [4]) is more than 100 µM; in the data set with NIH-3T3 cells (setting [5]), 75.3 ± 0.94 µM. The “DCF fluorescent intensity compared with the untreated control group” value with A549 cells [1] was “Not much difference”.

Regarding `Cc1cc(C)c(C2C3CCCN3C3(C(=O)Nc4ccccc43)C2C(=O)c2ccccc2)c(C)c1` (stereo not drawn) [5a, 2′-Benzoyl-1′-mesityl-1′,2′,5′,6′,7′,7a′-hexahydrospiro[indoline-3,3′-pyrrolizin]-2-one], the results for the IC50 in the data set on NIH-3T3 cells (setting [4]) and with NIH-3T3 cells (setting [5]) were more than 100 µM and 72 ± 4.45 µM, respectively. Further, the “cytotoxic activity compared with cisplatin” value in the data set on A549 cells [3] is on record as “better activity than cisplatin”.

On to `Cc1cc(C)c(C2C3CCCN3C3(C(=O)Nc4ccccc43)C2C(=O)c2ccc(F)cc2)c(C)c1` (stereo not drawn) [5b, 2′-(4-Fluorobenzoyl)-1′-mesityl-1′,2′,5′,6′,7′,7a′-hexahydrospiro[indoline-3,3′-pyrrolizin]-2-one], for which the IC50 was more than 100 µM in the data set on NIH-3T3 cells (setting [4]) and 69.9 ± 1.3 µM with NIH-3T3 cells (setting [5]). Also, the “cytotoxic activity compared with cisplatin” value in the data set on A549 cells [3] is listed as “better activity than cisplatin”.

Consider `Cc1cc(C)c(C2C3CCCN3C3(C(=O)Nc4ccccc43)C2C(=O)c2ccc(Cl)cc2)c(C)c1` (stereo not drawn) [5c, 2′-(4-Chlorobenzoyl)-1′-mesityl-1′,2′,5′,6′,7′,7a′-hexahydrospiro[indoline-3,3′-pyrrolizin]-2-one], for which the IC50 in the data set on NIH-3T3 cells (setting [4]) was more than 100 µM; with NIH-3T3 cells (setting [5]) it was 72.1 ± 0.95 µM. Moreover, the “DCF fluorescent intensity compared with the untreated control group” value with A549 cells [1] is “Not much difference”. For the same compound, the “cytotoxic activity compared with cisplatin” value with A549 cells [3] is “better activity than cisplatin”.

For the compound `Cc1cc(C)c(C2C3CCCN3C3(C(=O)Nc4ccccc43)C2C(=O)c2ccc(Br)cc2)c(C)c1` (stereo not drawn) [5d, 2′-(4-Bromobenzoyl)-1′-mesityl-1′,2′,5′,6′,7′,7a′-hexahydrospiro[indoline-3,3′-pyrrolizin]-2-one], the IC50 with NIH-3T3 cells (setting [4]) was more than 100 µM; in the data set on NIH-3T3 cells (setting [5]), 42.9 ± 1.51 µM. For the same compound, in the data set with A549 cells [3], the “cytotoxic activity compared with cisplatin” value is reported as “better activity than cisplatin”.

Take `Cc1ccc(C(=O)C2C(c3c(C)cc(C)cc3C)C3CCCN3C23C(=O)Nc2ccccc23)cc1` (stereo not drawn) [5e, 1′-Mesityl-2′-(4-methylbenzoyl)-1′,2′,5′,6′,7′,7a′-hexahydrospiro[indoline-3,3′-pyrrolizin]-2-one]: the IC50 with NIH-3T3 cells (setting [4]) and in the data set on NIH-3T3 cells (setting [5]) was more than 100 µM each time. The “cytotoxic effect on non-cancerous NIH-3T3 cells (in words)” value in the data set on NIH-3T3 cells is “non-cytotoxic; also recorded: no cytotoxic effects”. In addition, the “DCF fluorescent intensity compared with the untreated control group” value in the data set with A549 cells [1] is listed as “Not much difference”. Moreover, the “apoptosis induction” value in the data set on A549 cells [2] was “higher number of early and late apoptotic cells; also recorded: apoptosis-inducing capabilities”.

Take `Cc1cc(C)c(C2C3CCCN3C3(C(=O)Nc4ccccc43)C2C(=O)c2cccc(Cl)c2)c(C)c1` (stereo not drawn) [5f, 2′-(3-Chlorobenzoyl)-1′-mesityl-1′,2′,5′,6′,7′,7a′-hexahydrospiro[indoline-3,3′-pyrrolizin]-2-one]: the IC50 with NIH-3T3 cells (setting [4]) and in the data set on NIH-3T3 cells (setting [5]) was more than 100 µM each time. In the data set with NIH-3T3 cells, the “cytotoxic effect on non-cancerous NIH-3T3 cells (in words)” value is recorded as “non-cytotoxic; also recorded: no cytotoxic effects”. In the data set with A549 cells [1], the “DCF fluorescent intensity compared with the untreated control group” value is given as “Not much difference”. Also, the “apoptosis induction” value in the data set with A549 cells [2] is “higher number of early and late apoptotic cells; also recorded: apoptosis-inducing capabilities; also recorded: induces apoptosis”. Besides, the “fold higher activity at 48 h than at 24 h” value in the data set on A549 cells [3] (IC50 at 48 h vs 24 h) is on record as approximately 13 fold.

Regarding `Cc1cccc(C(=O)C2C(c3c(C)cc(C)cc3C)C3CCCN3C23C(=O)Nc2ccccc23)c1` (stereo not drawn) [5g, 1′-Mesityl-2′-(3-methylbenzoyl)-1′,2′,5′,6′,7′,7a′-hexahydrospiro[indoline-3,3′-pyrrolizin]-2-one], the IC50 with NIH-3T3 cells (setting [4]) and with NIH-3T3 cells (setting [5]) was more than 100 µM throughout. Further, in the data set with A549 cells [3], the “cytotoxic activity compared with cisplatin” value is “better activity than cisplatin”.

As for `N.N.[Cl][Pt][Cl]` [Cisplatin, cisplatin, reference compound], in the data set on A549 cells [2], the “apoptosis induction” value is “distinct changes as an indication of apoptosis and cell death”.
